Source: ChEMBL document CHEMBL1146201, “Comparison of a SYBR green I-based assay with a histidine-rich protein II enzyme-linked immunosorbent assay for in vitro antimalarial drug efficacy testing and application to clinical isolates” (Antimicrob Agents Chemother, 2007)
Where a name gives a salt, the structure may show the parent alone.

Tests used:
Type in all cases: functional, organism-based
Plasmodium falciparum [1] = experiment: Growth inhibition after 72 hrs of Plasmodium falciparum W2 by SYBR green I assay; settings: W2, 72 h
Outline: (§1)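 Cultures were set up as for the ELISA arm: 0.5% parasitemia, 2% hematocrit, 72 h at 37°C, 5% O2/5% CO2/90% N2, twofold drug dilutions in duplicate. Plates were frozen at −80°C and thawed 2 h. 100 μl culture was mixed with an equal volume of SYBR green I in lysis buffer (Tris 20 mM pH 7.5, EDTA, saponin, Triton X-100), then held 1 h at RT. Fluorescence was read at 485/535 nm, with an uninfected-RBC background control. IC50/IC90 were derived by nonlinear fitting.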

Plasmodium falciparum [2] = experiment: Growth inhibition after 72 hrs of Plasmodium falciparum 3D7 by HRPII ELISA; settings: 3D7, 72 h
Outline: (§2)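 Ring-stage cultures (≥70% rings) diluted to 0.5% parasitemia, 2% hematocrit, in RPMI with Albumax I or 10% human serum. Incubated 72 h at 37°C under 5% O2/5% CO2/90% N2 in plates predosed in duplicate with twofold dilutions (chloroquine 3.8–242 nM, quinine 10.8–346 nM, mefloquine 1.1–37.7 nM). Plates were then frozen and thawed. Lysate was assayed by HRPII capture ELISA (IgM capture, HRP detector), A450. IC50/IC90 were derived by nonlinear fitting.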

Plasmodium falciparum [3] = experiment: Growth inhibition after 72 hrs of Plasmodium falciparum 3D7 by SYBR green assay; settings: 3D7, 72 h; outline: as §1
Plasmodium falciparum [4] = experiment: Growth inhibition after 72 hrs of Plasmodium falciparum W2 by HRPII ELISA; settings: W2, 72 h; outline: as §2
Plasmodium falciparum [5] = experiment: Growth inhibition after 72 hrs of Plasmodium falciparum D6 by HRPII ELISA; settings: D6, 72 h; outline: as §2
Plasmodium falciparum [6] = experiment: Growth inhibition after 72 hrs of Plasmodium falciparum D6 by SYBR green I assay; settings: D6, 72 h; outline: as §1

| SMILES | IC50 (Plasmodium falciparum [1]) [nM] | IC90 (Plasmodium falciparum [1]; read-out: IC90) [nM] | IC50 (Plasmodium falciparum [2]) [nM] | IC90 (Plasmodium falciparum [2]) [nM] | IC50 (Plasmodium falciparum [3]) [nM] | IC90 (Plasmodium falciparum [3]) [nM] | IC50 (Plasmodium falciparum [4]) [nM] | IC90 (Plasmodium falciparum [4]) [nM] | IC50 (Plasmodium falciparum [5]) [nM] | IC90 (Plasmodium falciparum [5]) [nM] | IC50 (Plasmodium falciparum [6]) [nM] | IC90 (Plasmodium falciparum [6]) [nM] | IC90 (Plasmodium falciparum [1]) [nM] |
| --- | --- | --- | --- | --- | --- | --- | --- | --- | --- | --- | --- | --- | --- |
| C=CC1CN2CC[C@H]1C[C@H]2[C@H](O)c1ccnc2ccc(OC)cc12 (single isomer, unassigned) [QUININE HYDROCHLORIDE] | 22.2 | 116 | 5.9 | 42.6 | 6.9 | 63.7 | 15.1 | 128 | 6.7 | 13.2 | 6.6 | 12.4 |  |
| CCN(CC)CCCC(C)Nc1ccnc2cc(Cl)ccc12 (configuration not stated) [CHLOROQUINE PHOSPHATE] |  |  |  | 33.2 |  | 26.4 |  | 129 |  | 15.8 |  | 16.1 | 125 |
| O[C@@H](c1cc(C(F)(F)F)nc2c(C(F)(F)F)cccc12)[C@H]1CCCCN1 [MEFLOQUINE HYDROCHLORIDE] |  | 12.2 | 8.4 | 25.6 | 9.4 | 29.8 | 1.9 | 8 |  |  | 6.4 | 23.3 |  |
